Reference: ChEMBL document CHEMBL1250467, “Design, synthesis, and anticonvulsant activity of new N-Mannich bases derived from spirosuccinimides and spirohydantoins” (Bioorg Med Chem, 2010)
Activity calls are given as the source filed them. The calls are words filed in the database; no cut-off is given here.

Legend:
[1] = system: Mus musculus; assay: Anticonvulsant activity in ip dosed CF1 albino mouse assessed as dose required to protect against maximal electroshock-induced seizures after 0.5 hrs; assay type: functional
Outline: (§1)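 Male CF-1 mice; compounds suspended in 0.5% methylcellulose/water and injected ip at 30, 100 and 300 mg/kg. MES, scPTZ (pentylenetetrazole 85 mg/kg sc at the test time) and rotarod neurotoxicity were scored at 0.5 and 4 h. Value is the lowest dose active or toxic in half or more of the animals; signs such as ataxia or tremor were recorded.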

[2] = system: Mus musculus; assay: Anticonvulsant activity in ip dosed CF1 albino mouse assessed as dose required to protect against maximal electroshock-induced seizures after 4 hrs; assay type: functional; outline: as §1
[3] = system: Mus musculus; assay: Anticonvulsant activity in ip dosed CF1 albino mouse assessed as dose required to protect against subcutaneous pentylenetetrazole-induced seizures after 0.5 hrs; assay type: functional; outline: as §1
[4] = system: Mus musculus; assay: Anticonvulsant activity in CF1 albino mouse assessed as protection against subcutaneous pentylenetetrazole-induced seizures at 300 mg/kg, ip after 4 hrs; assay type: functional, organism-based; set-up: dose 300 mg/kg; outline: as §1
[5] = system: Mus musculus; assay: Neurotoxicity in CF1 albino mouse at 300 mg/kg, ip after 4 hrs by rotarod test; assay type: toxicity, organism-based; set-up: dose 300 mg/kg, route intraperitoneal; settings: in vivo; outline: as §1
[6] = system: Mus musculus; assay: Neurotoxicity in CF1 albino mouse assessed as unable to grasp rotarod at 300 mg/kg, ip after 4 hrs by rotarod test; assay type: toxicity, organism-based; set-up: dose 300 mg/kg, route intraperitoneal; settings: in vivo; outline: as §1
[7] = system: Rattus norvegicus; assay: Anticonvulsant activity in Sprague-Dawley rat assessed as protection against maximal electroshock-induced seizures at 30 mg/kg po after 0.25 hrs; assay type: functional
Outline: (§2)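 Male Sprague–Dawley rats, four per group, given 30 mg/kg orally as a 0.5% methylcellulose/water suspension. MES protection scored at 0.25, 0.5, 1, 2 and 4 h after dosing, motor impairment checked in parallel; data are the number of the four rats protected.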

[8] = system: Rattus norvegicus; assay: Anticonvulsant activity in Sprague-Dawley rat assessed as protection against maximal electroshock-induced seizures at 30 mg/kg po after 0.5 hrs; assay type: functional; outline: as §2
[9] = system: Rattus norvegicus; assay: Anticonvulsant activity in Sprague-Dawley rat assessed as protection against maximal electroshock-induced seizures at 30 mg/kg po after 1 hr; assay type: functional; outline: as §2
[10] = system: Rattus norvegicus; assay: Anticonvulsant activity in Sprague-Dawley rat assessed as protection against maximal electroshock-induced seizures at 30 mg/kg po after 2 hrs; assay type: functional; outline: as §2
[11] = system: Rattus norvegicus; assay: Anticonvulsant activity in Sprague-Dawley rat assessed as protection against maximal electroshock-induced seizures at 30 mg/kg po after 4 hrs; assay type: functional; outline: as §2
[12] = system: Mus musculus; assay: Neurotoxicity in ip dosed CF1 albino mouse assessed as dose required to cause toxicity after 0.5 hrs by rotarod test; assay type: organism-based; settings: in vivo; outline: as §1
[13] = system: Mus musculus; assay: Anticonvulsant activity in CF1 albino mouse assessed as protection against maximal electroshock-induced seizures at 300 mg/kg, ip after 0.5 hrs; assay type: functional, organism-based; set-up: dose 300 mg/kg; outline: as §1
[14] = system: Mus musculus; assay: Anticonvulsant activity in CF1 albino mouse assessed as protection against maximal electroshock-induced seizures at 300 mg/kg, ip after 4 hrs; assay type: functional, organism-based; set-up: dose 300 mg/kg; outline: as §1
[15] = system: Mus musculus; assay: Anticonvulsant activity in CF1 albino mouse assessed as protection against subcutaneous pentylenetetrazole-induced seizures at 300 mg/kg, ip after 0.5 hrs; assay type: functional, organism-based; set-up: dose 300 mg/kg; outline: as §1
[16] = system: Mus musculus; assay: Anticonvulsant activity in ip dosed CF1 albino mouse assessed as dose required to protect against subcutaneous pentylenetetrazole-induced seizures after 4 hrs; assay type: functional; outline: as §1
[17] = system: Rattus norvegicus; assay: Anticonvulsant activity in po dosed Sprague-Dawley rat assessed as time required to peak protection against seizures; assay type: functional
[18] = system: Rattus norvegicus; assay: Anticonvulsant activity in po dosed Sprague-Dawley rat assessed as protection against maximal electroshock-induced seizures; assay type: functional
Outline: (§3)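 Male Sprague–Dawley rats dosed orally (0.5% methylcellulose/water suspension), groups of eight, tested at the previously estimated time of peak effect. Doses varied until at least three points lay in the 10–90% range of protection (MES, scPTZ) or minimal rotarod neurotoxicity. ED50/TD50 with 95% confidence intervals came from regression; PI = TD50/ED50.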

[19] = system: Rattus norvegicus; assay: Anticonvulsant activity in po dosed Sprague-Dawley rat assessed as protection against subcutaneous pentylenetetrazole-induced seizures; assay type: functional; outline: as §3
[20] = Neurotoxicity in po dosed Sprague-Dawley rat by rotarod test; assay type: toxicity, organism-based; settings: in vivo; outline: as §3
[21] = organism: Rattus norvegicus; assay: Protection index, ratio of TD50 for Sprague-Dawley rat by rotarod test to ED50 for Sprague-Dawley rat by maximal electroshock test; assay type: functional; outline: as §3
[22] = Displacement of [3H]batrachotoxin from neurotoxin site 2 of voltage-gated sodium channel in rat forebrain tissue
[23] = system: Mus musculus; assay: Anticonvulsant activity in CF1 albino mouse assessed as protection against electrically-induced seizure at 100 mg/kg, ip after 0.25 hrs by 6Hz psychomotor seizure test; assay type: functional, organism-based; set-up: dose 100 mg/kg
Outline: (§4)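 Male CF-1 mice, compound suspended in 0.5% methylcellulose/water, given ip at 100 mg/kg; four mice per time point (0.25, 0.5, 1, 2, 4 h). Corneal stimulation with 0.2 ms monopolar rectangular pulses at 6 Hz for 3 s from a constant-current device, mice manually restrained. A mouse counted as protected if normal exploratory behaviour resumed within 10 s; motor impairment was noted alongside.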

[24] = system: Mus musculus; assay: Anticonvulsant activity in CF1 albino mouse assessed as protection against electrically-induced seizure at 100 mg/kg, ip after 0.5 hrs by 6Hz psychomotor seizure test; assay type: functional, organism-based; set-up: dose 100 mg/kg; outline: as §4
[25] = system: Mus musculus; assay: Anticonvulsant activity in CF1 albino mouse assessed as protection against electrically-induced seizure at 100 mg/kg, ip after 1 hr by 6Hz psychomotor seizure test; assay type: functional; outline: as §4
[26] = system: Mus musculus; assay: Anticonvulsant activity in CF1 albino mouse assessed as protection against electrically-induced seizure at 100 mg/kg, ip after 2 hrs by 6Hz psychomotor seizure test; assay type: functional, organism-based; set-up: dose 100 mg/kg; outline: as §4
[27] = system: Mus musculus; assay: Anticonvulsant activity in CF1 albino mouse assessed as protection against electrically-induced seizure at 100 mg/kg, ip after 4 hrs by 6Hz psychomotor seizure test; assay type: functional; outline: as §4
[28] = system: Rattus norvegicus; assay: Anticonvulsant activity in Sprague-Dawley rat assessed as protection against pilocarpine-induced status epilepticus at 600 mg/kg, ip measured after clonus of one of the fore limbs seizure stage; assay type: functional, organism-based; set-up: dose 600 mg/kg
Outline: (§5)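 Male Sprague–Dawley rats (150–180 g) received compound ip at 600 mg/kg, then a challenge dose of pilocarpine. Seizure severity graded on the Racine scale; rats were scored as protected or not, and body weight change was taken 24 h after the first stage III seizure.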

[29] = system: Rattus norvegicus; assay: Anticonvulsant activity in Sprague-Dawley rat assessed as protection against pilocarpine-induced status epilepticus at 600 mg/kg, ip; assay type: functional, organism-based; set-up: dose 600 mg/kg; outline: as §5
[30] = system: Rattus norvegicus; assay: Toxicity in Sprague-Dawley rat assessed as change in body weight at 600 mg/kg, ip measured after 24 hrs of clonus of one of the fore limbs seizure stage in protected rat; assay type: organism-based; set-up: dose 600 mg/kg, route intraperitoneal; settings: in vivo; outline: as §5
[31] = system: Rattus norvegicus; assay: Toxicity in Sprague-Dawley rat assessed as change in body weight at 600 mg/kg, ip measured after 24 hrs of clonus of one of the fore limbs seizure stage in non-protected rat; assay type: organism-based; set-up: dose 600 mg/kg, route intraperitoneal; settings: in vivo; outline: as §5
[32] = system: Mus musculus; assay: Neurotoxicity in ip dosed CF1 albino mouse assessed as dose required to cause toxicity after 4 hrs by rotarod test; assay type: organism-based; settings: in vivo; outline: as §1
[33] = system: Mus musculus; assay: Neurotoxicity in CF1 albino mouse at 300 mg/kg, ip after 0.5 hrs by rotarod test; assay type: toxicity, organism-based; set-up: dose 300 mg/kg, route intraperitoneal; settings: in vivo; outline: as §1

| Structure (SMILES) | Activity [1] | Activity [2] | Activity [4] | Activity [5] | Activity [7] | Activity [8] | Activity [9] | Activity [10] | Activity [11] | Activity [12] | Activity [15] | Time [17] | TD50 [20] | PI [21] | further results |
| --- | --- | --- | --- | --- | --- | --- | --- | --- | --- | --- | --- | --- | --- | --- | --- |
| O=C1CC2(CCc3ccccc3C2)C(=O)N1CN1CCN(CCO)CC1 (configuration not stated) | 100 mg/kg | 100 mg/kg | inactive | Non-toxic | 25% | 25% | inactive | 25% | 50% |  |  |  |  |  | Activity [3]: 300 mg/kg; Activity [6]: Non-toxic |
| O=C1CC2(CCc3ccccc3C2)C(=O)N1CN1CCN(c2ccccc2F)CC1 (configuration not stated) |  |  | inactive | Non-toxic |  |  |  |  |  | 300 mg/kg | inactive |  |  |  | Activity [13]: inactive; Activity [14]: inactive |
| O=C1NC2(CCc3ccccc3C2)C(=O)N1CN1CCOCC1 (configuration not stated) | 30 mg/kg | 30 mg/kg |  | Non-toxic | inactive | 25% | 50% | 75% | 100% | 100 mg/kg |  | 6 h | 400 mg/kg | >37.55 | Activity [3]: 100 mg/kg; Activity [16]: 100 mg/kg; ED50 [18]: 10.7 mg/kg; ED50 [19]: > 250 mg/kg; IC50 [22]: Not Active |
| O=C1CC2(CCc3ccccc3C2)C(=O)N1CN1CCN(c2cccc(Cl)c2)CC1 (configuration not stated) | 300 mg/kg | 100 mg/kg | inactive | Non-toxic | inactive | inactive | 25% | 50% | 50% | 300 mg/kg | inactive | 6 h | > 500 mg/kg | 25.55 | ED50 [18]: 19.6 mg/kg; Activity [23]: inactive; Activity [24]: inactive; Activity [25]: inactive; Activity [26]: inactive; Activity ([27]; route intraperitoneal): 50%; Activity [28]: inactive; Activity [29]: inactive; Activity [30]: Non-toxic; Activity [31]: 20.6 g; IC50 ([22]; read-out: IC50): 2.45 µM |
| O=C1CC2(CCc3ccccc3C2)C(=O)N1CN1CCN(c2ccccc2)CC1 (configuration not stated) |  |  | inactive |  |  |  |  |  |  | 100 mg/kg | inactive |  |  |  | Activity [13]: inactive; Activity [14]: inactive; Activity [32]: 300 mg/kg |
| O=C1NC(=O)C(c2ccccc2)(c2ccccc2)N1 [PHENYTOIN] | 30 mg/kg | 30 mg/kg | inactive |  | 25% | 100% | 75% | 75% | 75% | 100 mg/kg | inactive | 1 h | > 100 mg/kg | >3.6 | Activity [32]: 100 mg/kg; ED50 [19]: > 500 mg/kg; IC50 ([22]; read-out: IC50): 40 µM |
| O=C1CC2(CCc3ccccc3C2)C(=O)N1CN1CCN(Cc2ccccc2)CC1 (configuration not stated) | 300 mg/kg | 300 mg/kg | inactive | Non-toxic |  |  |  |  |  |  | inactive |  |  |  | Activity [33]: Non-toxic; Activity [23]: inactive; Activity [24]: inactive; Activity ([25]; route intraperitoneal): 25%; Activity [26]: inactive; Activity [27]: inactive |
